From ChEMBL document CHEMBL1148321, “New series of morpholine and 1,4-oxazepane derivatives as dopamine D4 receptor ligands: synthesis and 3D-QSAR model” (J Med Chem, 2004)
Active and inactive are the calls of the source. No cut-off for these calls is given here.

Legend:
[1] = molecular target: D(2) dopamine receptor (Homo sapiens) (UniProt P14416); test: Compound was tested for its affinity towards human Dopamine receptor D2 at 10 uM; No affinity was observed
D(4) dopamine receptor [2] = molecular target: T1, D(4) dopamine receptor (Homo sapiens, UniProt P21917); test: In vitro ability of compound to inhibit binding of [3H]spiperone to human Dopamine receptor D4
T1 sequence (P21917 whole entry): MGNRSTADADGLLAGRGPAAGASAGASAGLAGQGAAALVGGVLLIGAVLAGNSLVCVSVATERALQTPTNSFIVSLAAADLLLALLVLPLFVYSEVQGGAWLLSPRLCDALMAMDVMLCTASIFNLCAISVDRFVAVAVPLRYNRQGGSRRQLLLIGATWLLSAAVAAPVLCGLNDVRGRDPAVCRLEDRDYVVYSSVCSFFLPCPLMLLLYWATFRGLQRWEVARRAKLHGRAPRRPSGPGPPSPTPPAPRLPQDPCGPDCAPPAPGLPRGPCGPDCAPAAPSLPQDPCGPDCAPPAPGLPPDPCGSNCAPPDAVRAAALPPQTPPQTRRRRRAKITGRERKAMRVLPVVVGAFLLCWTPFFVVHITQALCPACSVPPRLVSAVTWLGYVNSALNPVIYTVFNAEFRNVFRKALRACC

D(4) dopamine receptor [3] = molecular target: T1, D(4) dopamine receptor; test: In vitro ability to inhibit binding of [3H]spiperone to human recombinant Dopamine receptor D4.2 expressed on CHO cells; type: cell-based
Outline: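 Frozen membranes from CHO cells transfected with human D4.2, stored at -80 C, were thawed and diluted in 50 mM Tris-HCl pH 7.4 with 120 mM NaCl, 5 mM KCl, 5 mM MgCl2 and 1 mM EDTA. They were incubated with [3H]spiperone (0.5 nM final) for 60 min at 25 C, with haloperidol defining nonspecific binding. Samples were filtered on PEI-presoaked GF/C filters, washed with cold Tris/NaCl, and counted by scintillation.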

D(2) dopamine receptor (Homo sapiens), sequence (P14416 whole entry): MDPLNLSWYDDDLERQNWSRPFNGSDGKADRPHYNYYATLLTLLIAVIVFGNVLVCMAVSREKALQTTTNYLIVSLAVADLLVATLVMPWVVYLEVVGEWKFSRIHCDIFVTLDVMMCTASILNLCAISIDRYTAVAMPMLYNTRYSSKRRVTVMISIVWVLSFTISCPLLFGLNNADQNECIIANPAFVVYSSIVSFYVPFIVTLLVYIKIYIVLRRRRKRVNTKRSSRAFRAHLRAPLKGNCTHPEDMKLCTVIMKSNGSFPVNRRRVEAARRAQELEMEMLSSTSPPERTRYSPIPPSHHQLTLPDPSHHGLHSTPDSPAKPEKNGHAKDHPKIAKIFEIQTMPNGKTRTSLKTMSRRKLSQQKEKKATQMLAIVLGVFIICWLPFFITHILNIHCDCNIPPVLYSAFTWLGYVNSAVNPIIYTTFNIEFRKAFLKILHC

Row | Activity [1] | Ki (D(4) dopamine receptor [2]) | Ki (D(4) dopamine receptor [3]) | SMILES
1 | inactive | 30 nM |  | COc1ccc(F)cc1OCC1CN(Cc2ccc(Cl)cc2)CCO1 (stereo unspecified)
2 | inactive | 1000 nM |  | COc1cccc(OCC2CN(Cc3ccc(Cl)cc3)CCO2)c1OC (stereo unspecified)
3 | inactive | 4.4 nM |  | COc1cc(Cl)ccc1OCC1CN(Cc2ccc(Cl)cc2)CCO1 (racemic)
4 | inactive | 9.3 nM |  | CCOc1ccc(Cl)cc1OCC1CN(Cc2ccc(Cl)cc2)CCCO1 (stereo unspecified)
5 | inactive | 100 nM |  | COc1ccc(N)cc1OCC1CN(Cc2ccc(Cl)cc2)CCO1 (stereo unspecified)
6 | inactive | 2.8 nM |  | COc1cc(Cl)ccc1OC[C@@H]1CN(Cc2ccc(Cl)cc2)CCO1
7 | inactive | 5.5 nM |  | CC(=O)c1ccc(Cl)cc1OCC1CN(Cc2ccc(Cl)cc2)CCCO1 (stereo unspecified)
8 | inactive | 40 nM |  | CCOc1cc(C#N)ccc1OCC1CN(Cc2ccc(Cl)cc2)CCO1 (stereo unspecified)
9 | inactive | 13 nM |  | CCOc1ccccc1OCC1CN(Cc2ccc(Cl)cc2)CCO1 (stereo unspecified)
10 | inactive | 23 nM |  | COc1ccc([N+](=O)[O-])cc1OCC1CN(Cc2ccc(Cl)cc2)CCO1 (stereo unspecified)
11 | inactive | 7 nM |  | CCOc1cc(Cl)ccc1OCC1CN(Cc2ccc(Cl)cc2)CCCO1 (stereo unspecified)
12 | inactive | 46 nM |  | CC(C)Oc1ccccc1OCC1CN(Cc2ccc(Cl)cc2)CCO1 (stereo unspecified)
13 | inactive | 40 nM |  | Clc1ccc(CN2CCOC(COc3ccc(Cl)c4cccnc34)C2)cc1 (stereo unspecified)
14 | inactive | 32 nM |  | CCCc1ccccc1OCC1CN(Cc2ccc(Cl)cc2)CCO1 (stereo unspecified)
15 | inactive | 2.9 nM |  | CCOc1ccc(Cl)cc1OCC1CN(Cc2ccc(Cl)cc2)CCO1 (stereo unspecified)
16 | inactive | 4.9 nM |  | CCOc1ccccc1OCC1CN(Cc2ccc(Cl)cc2)CCCO1 (stereo unspecified)
17 | inactive | 1600 nM |  | COc1cc(Cl)ccc1OC[C@H]1CN(Cc2ccc(Cl)cc2)CCO1
18 | inactive | 32 nM |  | COc1ccccc1OCC1CN(Cc2ccc(Cl)cc2)CCO1 (stereo unspecified)
19 | inactive | 83 nM |  | Cc1ncccc1OCC1CN(Cc2ccc(Cl)cc2)CCCO1 (stereo unspecified)
20 | inactive | 24 nM |  | CCOc1cc(I)ccc1OCC1CN(Cc2ccc(Cl)cc2)CCO1 (stereo unspecified)
21 | inactive | 250 nM |  | COc1ccc(C(F)(F)F)cc1OCC1CN(Cc2ccc(Cl)cc2)CCO1 (stereo unspecified)
22 | inactive | 52 nM |  | COCCOc1ccccc1OCC1CN(Cc2ccc(Cl)cc2)CCO1 (stereo unspecified)
23 | inactive | 13 nM |  | CCOc1cc(Cl)ccc1OCC1CN(Cc2ccc(Cl)cc2)CCO1 (stereo unspecified)
24 | inactive | 4.5 nM |  | COc1ccc(Cl)cc1NCC1CN(Cc2ccc(Cl)cc2)CCO1 (stereo unspecified)

The next lines start with the molecule.

Row | SMILES | Activity [1] | Ki (D(4) dopamine receptor [2]) | Ki (D(4) dopamine receptor [3])
25 | COc1ccccc1OCC1CN(Cc2ccc(C(F)(F)F)cc2)CCO1 (stereo unspecified) | inactive | 61 nM | 
26 | COc1cc(Cl)cc(OCC2CN(Cc3ccccc3)CCO2)c1 (stereo unspecified) | inactive |  | 
27 | COc1ccccc1SCC1CN(Cc2ccc(Cl)cc2)CCO1 (stereo unspecified) | inactive | 61 nM | 
28 | Oc1cc(Cl)ccc1NCC1CN(Cc2ccc(Cl)cc2)CCO1 (stereo unspecified) | inactive | 5.4 nM | 
29 | COc1ccccc1/C=C/C1CN(Cc2ccc(Cl)cc2)CCO1 (stereo unspecified) | inactive | 200 nM | 
30 | COc1cc(C(=O)NC2CC2)c(Cl)cc1OCC1CN(Cc2ccc(Cl)cc2)CCO1 (stereo unspecified) | inactive | 150 nM | 
31 | COc1ccc(Cl)cc1OCC1CN(Cc2ccccc2)CCO1 (stereo unspecified) | inactive | 70 nM | 
32 | COc1cc(Cl)ccc1OCC1CN(Cc2ccc(Br)cc2)CCCO1 (stereo unspecified) | inactive | 2 nM | 
33 | COc1ccccc1CCC1CN(Cc2ccc(Cl)cc2)CCO1 (stereo unspecified) | inactive | 29 nM | 
34 | COc1ccccc1OCC1CN(Cc2ccccc2)CCO1 (stereo unspecified) | inactive |  | 850 nM
35 | COc1ccc([N+](=O)[O-])cc1OCC1CN(Cc2ccc(Cl)cc2)CCCO1 (stereo unspecified) | inactive | 400 nM | 
36 | COc1cc(I)ccc1OCC1CN(Cc2ccccc2)CCO1 (stereo unspecified) | inactive | 430 nM | 
37 | COc1ccccc1OCC1CN(Cc2ccc(Cl)c(Cl)c2)CCO1 (stereo unspecified) | inactive | 32 nM | 
38 | CCOc1ccccc1OCC1CN(Cc2ccc(Cl)cc2Cl)CCO1 (stereo unspecified) | inactive | 290 nM | 
39 | CCOc1ccccc1OCC1CN(Cc2ccc(F)cc2)CCO1 (stereo unspecified) | inactive | 180 nM | 
40 | CCOc1ccccc1OCC1CN(Cc2ccc([N+](=O)[O-])cc2)CCO1 (stereo unspecified) | inactive | 35 nM | 
41 | COc1ccccc1OCC1CN(Cc2cccc(Cl)c2)CCO1 (stereo unspecified) | inactive | 650 nM | 
